TNAP inh no acc = human TNAP enzyme inhibitors, primary screen, biochemical, luminescent, no phosphate acceptor, uHTS; inhibition, % at 20 µM; AID 1012, 2008; purified TNAP, CDP-star luminescence, 30 min; 0.26% of 200,000 active; Alkaline phosphatase, tissue-nonspecific isozyme (Homo sapiens), P05186;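 active means tissue-nonspecific alkaline phosphatase inhibition above about 50% at 20 µM in the single-dose screen, limit read from the data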;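 further: 0% = DMSO negative control and 100% = EDTA positive control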
Target sequence (P05186 whole entry, looked up): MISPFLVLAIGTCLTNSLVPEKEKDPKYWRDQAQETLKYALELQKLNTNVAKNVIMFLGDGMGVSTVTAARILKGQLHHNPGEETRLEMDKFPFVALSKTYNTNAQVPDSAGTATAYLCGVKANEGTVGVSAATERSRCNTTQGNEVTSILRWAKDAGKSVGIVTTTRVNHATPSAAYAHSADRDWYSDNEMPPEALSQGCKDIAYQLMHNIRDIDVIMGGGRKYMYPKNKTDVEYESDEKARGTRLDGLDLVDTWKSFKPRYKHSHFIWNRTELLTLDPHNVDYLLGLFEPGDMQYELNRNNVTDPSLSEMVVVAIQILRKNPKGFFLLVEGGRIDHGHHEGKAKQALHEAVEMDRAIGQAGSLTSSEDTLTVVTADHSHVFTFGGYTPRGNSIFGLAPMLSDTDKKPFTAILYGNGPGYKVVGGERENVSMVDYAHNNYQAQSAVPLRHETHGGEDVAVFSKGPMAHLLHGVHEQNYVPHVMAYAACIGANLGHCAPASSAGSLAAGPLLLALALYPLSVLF
TNAP act hi DEA = TNAP activators at high phosphate acceptor level, primary screen, biochemical, luminescence, uHTS; 200,000 tested, under 10 active; activation factor at 20 µM; AID 1136, 2008; purified TNAP, CDP-star luminescence, 1 M DEA, 30 min; hits give high values; 0 = EDTA background, 1 = DMSO-only activity;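 active means activation factor at least 2 at 20 µM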
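Measured by: Luminescent substrate turnover signal | Test system: Human TNAP | Input: TNAP 1/800 final | Dosing: 20 µM single point | Schedule: 30 min, room temperature | Controls: EDTA wells as negative control, DMSO wells as positive control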
ABCB6 inh 2 = ABCB6 transporter inhibitors, primary screen, K562-ABCB6 cells, flow cytometry, MLPCN library. ATP-binding cassette sub-family B member 6 (Homo sapiens), Q9NP58. 0.19% of 360,000 active. AID 602162, 2011. K562-ABCB6 porphyrin accumulation, 1 h; hits give low values. fluorescence ratio to DMSO, % at 10 µM;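 active means fluorescence ratio to DMSO below 75%, the collection mean minus 3 SD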;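 further: signal is porphyrin accumulated inside mitochondria; 100% equals median channel fluorescence of DMSO control wells; lower ratio means ABCB6 inhibition with less porphyrin fluorescence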
CHT PAM = CHT positive allosteric modulators, primary screen, cell-based, membrane potential dye, choline EC20. B-score at 10 µM. AID 488977, 2010. High affinity choline transporter 1 (Homo sapiens), Q9GZV3. CHT-expressing cells; hits give high values; LV-AA mutant CHT in HEK293 cells. 0.49% of 310,000 active;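 active means initial fluorescence not abnormally high and integrated response B-score, plate-corrected, over 3 SD above library mean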
CHT inh = inhibitors of human choline transporter CHT; High affinity choline transporter 1 (Homo sapiens), Q9GZV3; CHT-expressing cells, membrane potential dye, choline response; hits give low values; B-score at 10 µM; 0.86% of 310,000 active; AID 488975, 2010;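 active means B-score over 3 SD under the library average, and starting fluorescence ratio not unusually high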;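 further: choline stimulus applied at its EC90 after an EC20 pre-addition; B-score computed on integrated fluorescence ratio after choline addition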
TNAP inh hiacc = human TNAP enzyme inhibitors, primary screen, biochemical, luminescent, high phosphate acceptor level, uHTS | 0.03% of 200,000 active | Alkaline phosphatase, tissue-nonspecific isozyme (Homo sapiens), P05186 | inhibition, % at 20 µM | purified TNAP, CDP-star luminescence, 1 M DEA | AID 1135, 2008;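 active means over 50% inhibition of tissue-nonspecific alkaline phosphatase at 20 µM in the single-dose screen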;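 further: plate controls were DMSO wells for no effect and EDTA-quenched wells as full inhibition for full effect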
CHT inh conf = CHT inhibitors, confirmation, cell-based, membrane potential dye, duplicate; 70% of 2,400 active; CHT activity remaining % of control (hits give low values), % at 10 µM; shares compounds with CHT inh; CHT-expressing cells, choline membrane potential dye; LV-to-AA substituted CHT, HEK293 cells;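 active means choline transporter activity left, mean of duplicates at 10 µM, below buffer-only control mean minus 3 SD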;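 further: depolarization triggered by choline at its EC90 following an EC20 pre-addition; 0% = hemicholinium-3 full block and 100% = buffer-only control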
HEK293 MPD ctr = membrane potential effects in parental HEK293, counter-screen for CHT inhibitor project, cell-based, membrane potential dye. AID 493222, 2011. choline response; active = decrease or increase beyond buffer ±3SD. 4% of 2,400 active. membrane potential ratio readout (active if shifted either direction beyond buffer ±3SD; no single direction) at 10 µM. shares compounds with CHT inh;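 further: parental cells lack the transporter so any hit is non-specific; ratio is peak minus trough fluorescence over baseline after EC90 choline challenge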
* marks the source's active call; other numbers are inactive results; i = inactive; x = not tested or not shown. The list is not random: actives were taken first. Their share in the collection is about 1.4%.

SMILES	TNAP inh no acc	TNAP act hi DEA	ABCB6 inh 2	CHT PAM	CHT inh	TNAP inh hiacc	CHT inh conf	HEK293 MPD ctr
N#CCOc1ccccc1/C=N/n1nnnc1N	x	x	103	i	i	x	x	x
CCCOc1ccc2ccccc2c1/C=C1\SC(=O)NC1=O	x	x	95	i	-6.4*	x	i	i
CC(/C=C1\SC(=S)N(NC(=O)c2ccncc2)C1=O)=C\c1ccccc1	x	x	99	i	-6.5*	x	15%*	i
COc1ccc(C2=NN(c3nc(C(=O)O)cs3)C(O)(C(F)(F)F)C2)c(OC)c1 (configuration not stated)	-14	1	105	i	-8.9*	-2	42%*	i
CCCc1c(C(=O)N/N=C/c2sccc2C)nnn1-c1nonc1N	x	x	112	i	i	x	x	x
O=S1(=O)CCN(C2CCCC2)CC1	x	x	96	x	x	x	x	x
CC(C)(C)c1cc(NCCCn2ccnc2)n2ncc(-c3ccccc3)c2n1	x	x	94	i	i	x	x	x
c1ccc(CN2CCN(c3nc4ccccc4n4cnnc34)CC2)cc1	-14	1.1	84	i	-5.5*	-9	59%*	i
CC(C)CNc1ncnc2c1ncn2[C@H]1CN(C2CCCC2)C[C@@H](CO)O1	x	x	97	x	x	x	x	x
Cn1nc(C(F)(F)F)c(-c2ccccc2)c1NC(=O)c1ccco1	x	x	95	i	-5.6*	x	36%*	i
Cc1[nH]nc2c1/C(=N\O)CC(C)(C)C2	11	1.1	99	i	i	-5	x	x
C/C=C(\C)C(=O)NCCN1C2=NC[C@H](Cc3ccccc3)N2C[C@@H]1Cc1ccc(OC)cc1	x	x	104	i	i	x	x	x
CCc1ccc(S(=O)(=O)NCc2cn3cccc(C)c3n2)s1	-7	1.1	116	i	-5.4*	-5	45%*	i
CC(C)Cn1c(N)c(C(=O)COC(=O)CCNS(=O)(=O)c2ccccc2)c(=O)n(C)c1=O	x	x	97	i	-6.3*	x	38%*	i
CCc1nnc(NC(=O)CSc2nc(C)cs2)s1	x	x	94	i	i	x	x	x
COc1ccc(N(CCCN2C(=O)c3cccc4cccc(c34)C2=O)C(=O)c2ccncc2)cc1	3	1	101	i	-5.8*	0	69%*	i
COc1ccc(C(=O)NC2CCCCC2)cc1OC1CCN(C(C)C)CC1	x	x	99	i	-7.7*	x	9.8%*	i
CCCc1nnc(NC(=O)COC(=O)c2cc(C)nc3ccccc23)s1	-11	1.1	101	i	i	-5	x	x
Cc1nn(C(C)C(=O)NC(C)CCc2ccccc2)c(=O)c2cc3occc3n12 (configuration not stated)	x	x	96	i	-6.9*	x	55%*	i
Cc1[nH]n(-c2ccccc2)c(=O)c1/C=N/NC(=O)c1cccc(F)c1	x	x	95	i	i	x	x	x
Cc1ccccc1C(=O)NNC(=S)NC(=O)c1ccc(Cl)cc1Cl	0	0.9	99	i	-9.3*	12	45%*	i
O=C(CSc1nccn1-c1ccc(F)cc1)NCc1ccc(F)cc1	6	1	101	i	-5.3*	-4	53%*	i
CSc1ccc(/C=C/C(=O)OCC(=O)NC2CCCC2)cc1	x	x	96	x	x	x	x	x
COc1cccc(NC(=O)CN2CCN(c3ccccc3F)CC2)c1	-15	1.1	100	i	-5.9*	-6	i	i
CCN(CC)C(=O)Cn1cnc2sc(C(=O)NCCCN3CCOCC3)c(C)c2c1=O	x	x	99	i	i	x	x	x
SMILES	TNAP inh no acc	TNAP act hi DEA	ABCB6 inh 2	CHT PAM	CHT inh	TNAP inh hiacc	CHT inh conf	HEK293 MPD ctr
CC(=O)c1ccc(Nc2nc(NCCO)nc(OC(C(F)(F)F)C(F)(F)F)n2)cc1	-2	1	99	i	-5.1*	-1	66%*	i
CCOC(=O)C1=NOC2(C1)C(=O)Nc1ccc(OC)cc12 (configuration not stated)	x	x	104	x	x	x	x	x
O=C(COc1ccc2c(c1)OCO2)NCc1cccs1	x	x	95	x	x	x	x	x
CCCc1cc(=O)n2[nH]c(-c3ccc(Cl)cc3)cc2n1	x	x	103	i	i	x	x	x
CCOC(=O)N1CCN(c2ccnc3cc(Cl)ccc23)CC1	x	x	99	i	i	x	x	x
CCOC(=O)c1c(NC(=O)C2C3CCC(O3)C2C(=O)O)sc2c1CCC(CC)C2 (configuration not stated)	-7	1.1	399	i	i	-5	x	x
Cc1cnc(NC(=O)CCCSc2nc3ccccc3s2)s1	-13	1	96	i	i	-4	x	x
Cc1ccc2ncc(S(=O)(=O)c3ccccc3)c(N3CCCCC3C)c2c1 (configuration not stated)	x	x	99	i	-6.2*	x	i	i
Cc1onc(-c2ccccc2Cl)c1C(=O)Oc1cccc2cccnc12	-1	1	99	i	-5.5*	-3	i	i
Cc1ccc(C2(C)NC(=O)N(CC(=O)NC(=O)NC(C)C)C2=O)cc1 (configuration not stated)	x	x	98	i	i	x	x	x
Cc1ccc(-n2c(O)c(/C=N/Nc3ccc(S(=O)(=O)N4CCOCC4)cc3[N+](=O)[O-])c3ccccc3c2=O)c(C)c1	27	0.7	91	i	-5.1*	31	27%*	i
CC1CCCCN1CCCNC(=O)c1nn(C)c2c1CSc1ccccc1-2 (configuration not stated)	x	x	105	i	-7.6*	x	8.6%*	i

Source: PubChem BioAssay
